The values that follow come from ChEMBL document CHEMBL1128506, “Synthesis and dopaminergic activity of pyridine analogs of 5-hydroxy-2-(di-n-propylamino)tetralin” (J Med Chem, 1995).

What is called Ki is a dissociation constant, usually derived from enzyme kinetics or from competition with a known ligand. What is called ED50 is the dose that gives a 50% effect, or the effect in half of the subjects. Low values mean greater potency, high ones weaker potency. What is called Inhibition is the change of the read-out against control, counted positive when it falls. Lower therefore signals a response near the control.

In test [1] the test system is Rattus norvegicus. Put plainly: Percent reversal of the increase on DOPA levels in the striatum of GBL-treated rats administered ip with 10 mg/kg of compound. It is filed as functional. To be noted: route intraperitoneal. Put shortly:
(§1)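 Male Long-Evans rats received compound 1 h before sacrifice. GBL (750 mg/kg ip) and the decarboxylase inhibitor NSD 1015 (100 mg/kg ip) were given 30 min before sacrifice. Striatal DOPA was measured by HPLC with electrochemical detection. Result reported as percent reversal of the GBL-induced DOPA increase, n = 4.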

Test [2] has as its target T1, D(2) dopamine receptor (Homo sapiens, UniProt P14416). Put plainly: In vitro binding affinity is the ability to displace [3H]spiperone from human Dopamine receptor D2 expressed in CHO-K1 cells. Type of test: cell-based.
Test [3] addresses T2, D(3) dopamine receptor (Homo sapiens, UniProt P35462). Description: In vitro binding affinity is the ability to displace [3H]spiperone from human Dopamine receptor D3 expressed in CHO-K1 cells. It is filed as cell-based.
The test system of test [4] is Mus musculus. Put plainly: Inhibition of locomotor activity(LMA) in mouse after ip administration of the compound. It is filed as functional. In a few lines: (§2)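 Mice given compound ip, then tested immediately for 1 h in darkened cylindrical photobeam chambers. Activity expressed as percent inhibition relative to vehicle-treated animals.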
The target in test [5] is T1, D(2) dopamine receptor. Description: In vitro binding affinity is the ability to displace [3H]N-0437 from human Dopamine receptor D2 expressed in CHO-K1 cells. It is filed as cell-based.
Test [6] has as its target T2, D(3) dopamine receptor. Put plainly: In vitro binding affinity is the ability to displace [3H]spiperone from human Dopamine receptor D3 expressed in CHO-K1 cells. It is filed as cell-based. In a few lines: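 CHO-K1 cells stably expressing human D3 receptor, grown in F-12 medium with 10% fetal bovine serum under humidified 5% CO2/95% air.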
In test [7] the test system is Rattus norvegicus. Put plainly: Percent reversal of the increase on DOPA levels in the striatum of GBL-treated rats administered ip with 10 mg/kg of compound. Type of test: functional. The note with it: route intraperitoneal. In a few lines: as §1
The test system of test [8] is Mus musculus. Description: Inhibition of locomotor activity(LMA) in mouse after ip administration of the compound. Type of test: functional. In a few lines:
as §2

For test [9], the system named is Rattus norvegicus. Put plainly: Inhibition of locomotor activity(LMA) in rat after sc administration of the compound.
Test [10] has as its system Rattus norvegicus. The description is as above. This is another data set of the same source.

T2 sequence (P35462 whole entry): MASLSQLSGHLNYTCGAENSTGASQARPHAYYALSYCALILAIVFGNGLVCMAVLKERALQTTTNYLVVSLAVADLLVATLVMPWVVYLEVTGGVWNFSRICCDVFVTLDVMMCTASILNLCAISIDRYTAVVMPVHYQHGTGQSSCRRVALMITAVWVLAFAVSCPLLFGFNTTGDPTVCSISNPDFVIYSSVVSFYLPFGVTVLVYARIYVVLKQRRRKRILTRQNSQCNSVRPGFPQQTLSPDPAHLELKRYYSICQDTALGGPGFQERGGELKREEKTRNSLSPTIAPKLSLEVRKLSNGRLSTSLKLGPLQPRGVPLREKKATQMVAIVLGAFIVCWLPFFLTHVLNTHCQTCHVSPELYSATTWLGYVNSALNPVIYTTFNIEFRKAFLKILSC
T1 sequence (P14416 whole entry): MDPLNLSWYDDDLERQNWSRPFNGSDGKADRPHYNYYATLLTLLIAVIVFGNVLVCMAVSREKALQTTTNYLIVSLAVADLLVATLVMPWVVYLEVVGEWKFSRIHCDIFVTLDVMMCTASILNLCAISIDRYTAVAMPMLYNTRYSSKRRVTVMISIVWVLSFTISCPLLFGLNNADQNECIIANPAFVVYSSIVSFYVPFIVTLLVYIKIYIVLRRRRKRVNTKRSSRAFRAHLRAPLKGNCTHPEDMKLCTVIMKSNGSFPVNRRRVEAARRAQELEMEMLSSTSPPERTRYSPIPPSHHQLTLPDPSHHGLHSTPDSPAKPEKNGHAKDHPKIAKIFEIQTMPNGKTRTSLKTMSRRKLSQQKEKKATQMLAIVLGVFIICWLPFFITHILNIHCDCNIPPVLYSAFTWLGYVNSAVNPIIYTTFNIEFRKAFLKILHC

Regarding `CCCN(CCC)C1CCc2nc(OC)ccc2C1` (centres undefined), the Decrease in [1] stood at 62%. The Ki in test [2] was greater than 3330 nM; in [3] it was 158 nM; in test [5] it was 1200 nM. The molecule also had an ED50 in [4] greater than 30 mg/kg.
As for `CCCN(CCC)C1CCc2nc(N)sc2C1` (centres undefined), the Ki in test [6] was 1.9 nM; in test [2] it was 462 nM; in [5], 57 nM. For the same molecule, the Decrease in test [7] was 88%. For the same molecule, the ED50 in [8] is greater than 30 mg/kg.
Turning to `CCCN(CCC)C1CCc2ncccc2C1` (centres undefined), in test [1], the Decrease amounted to 86%. For the same molecule, the Ki in test [2] was 272 nM; in [3] it was 4.97 nM; in [5], 466 nM. The ED50 in test [4] came to 0.08 mg/kg; in [9], 0.01 mg/kg.
Turning to `CCCN(CCC)C1CCc2cc(OC)ccc2C1` (centres undefined), the Ki was greater than 10000 nM in test [2], 366 nM in test [3] and 3940 nM in test [5].
For `CCCN(CCC)C1CCc2nc(N)ccc2C1` (centres undefined), the Decrease in [1] worked out at 86%. Moreover, the Ki in test [2] came out at 17.1 nM; in [3], 0.87 nM; in [5], 5 nM. The ED50 in test [4] was 0.25 mg/kg; in test [9], 0.05 mg/kg.
For `CCCN(CCC)C1CCc2n[nH]cc2C1` (centres undefined), the Ki is 36 nM in test [6], greater than 3330 nM in test [2] and 523 nM in test [5]. In test [1], the Decrease amounted to 91%. Further, the Inhibition in test [10] is listed as 45%. In test [4], this molecule gave an ED50 of 0.64 mg/kg.
For `CCCN(CCC)C1CCc2c(O)cccc2C1` (centres undefined) [5-OH-DPAT], the Decrease in test [1] is given as 70%. Besides, the ED50 in [4] is 0.01 mg/kg; in test [9], 0.004 mg/kg.
